The source of these data is ChEMBL document CHEMBL1125249, “Structure-affinity relationships of 12-sulfonyl derivatives of 5,8,8a,9,10,11,12,12a,13,13a-decahydro-6H-isoquino[2,1-g][1 ,6] naphthyridines at alpha-adrenoceptors” (J Med Chem, 1991).

Bounds are passed on as bounds.

In assay [1] the target is T1, Adrenergic receptor alpha-2 (Rattus norvegicus, UniProt P22086+P19328+P22909).
T1 sequence (P22086 whole entry): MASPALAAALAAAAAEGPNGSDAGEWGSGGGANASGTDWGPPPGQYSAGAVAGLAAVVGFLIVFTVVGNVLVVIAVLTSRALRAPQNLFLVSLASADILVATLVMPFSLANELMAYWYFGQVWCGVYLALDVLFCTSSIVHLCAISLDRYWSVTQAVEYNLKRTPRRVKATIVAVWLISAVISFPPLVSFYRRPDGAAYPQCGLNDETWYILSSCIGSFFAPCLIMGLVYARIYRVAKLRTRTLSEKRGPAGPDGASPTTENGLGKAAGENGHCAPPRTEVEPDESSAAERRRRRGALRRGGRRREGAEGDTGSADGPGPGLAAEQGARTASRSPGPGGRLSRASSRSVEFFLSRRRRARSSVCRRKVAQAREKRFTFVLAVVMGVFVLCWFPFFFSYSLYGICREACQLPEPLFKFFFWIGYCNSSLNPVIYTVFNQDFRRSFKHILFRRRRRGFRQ
T1 sequence (P19328 whole entry): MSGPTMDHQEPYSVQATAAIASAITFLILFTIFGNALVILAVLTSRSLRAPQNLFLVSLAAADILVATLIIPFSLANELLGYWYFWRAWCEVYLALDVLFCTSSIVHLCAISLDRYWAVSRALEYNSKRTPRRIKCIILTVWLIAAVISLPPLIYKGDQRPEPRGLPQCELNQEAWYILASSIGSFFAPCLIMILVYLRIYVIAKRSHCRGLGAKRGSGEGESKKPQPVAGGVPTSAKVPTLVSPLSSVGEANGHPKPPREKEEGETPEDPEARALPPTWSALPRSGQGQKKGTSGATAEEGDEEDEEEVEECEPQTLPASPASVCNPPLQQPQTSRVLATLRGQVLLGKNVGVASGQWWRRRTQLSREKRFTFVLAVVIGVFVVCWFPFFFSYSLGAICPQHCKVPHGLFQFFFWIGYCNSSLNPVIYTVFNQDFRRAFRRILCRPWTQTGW
T1 sequence (P22909 whole entry): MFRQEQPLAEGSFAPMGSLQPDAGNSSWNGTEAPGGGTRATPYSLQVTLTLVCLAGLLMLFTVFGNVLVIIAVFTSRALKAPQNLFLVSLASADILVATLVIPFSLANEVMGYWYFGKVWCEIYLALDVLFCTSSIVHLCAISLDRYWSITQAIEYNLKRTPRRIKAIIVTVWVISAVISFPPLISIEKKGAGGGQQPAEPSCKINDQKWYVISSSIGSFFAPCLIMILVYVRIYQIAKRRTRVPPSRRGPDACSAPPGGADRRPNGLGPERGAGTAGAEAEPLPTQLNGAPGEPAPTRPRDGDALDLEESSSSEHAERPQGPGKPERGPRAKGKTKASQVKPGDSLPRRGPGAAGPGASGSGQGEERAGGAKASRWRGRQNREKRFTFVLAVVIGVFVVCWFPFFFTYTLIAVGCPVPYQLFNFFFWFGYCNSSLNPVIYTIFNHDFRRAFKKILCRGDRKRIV
Nature of the assay: Binding affinity to alpha-2 adrenergic receptor determined by measurement of [3H]yohimbine displacement from rat cortical membrane.

Assay [2] addresses T2, Adrenergic receptor alpha-2 (Rattus norvegicus) (UniProt P22086+P19328+P22909).
Assay [3] deals with T2, Adrenergic receptor alpha-2 (Rattus norvegicus). The source holds these as a separate data set.
The target of assay [4] is T3, Adrenergic receptor alpha-1 (Rattus norvegicus, UniProt P15823+P23944+P43140).
T3 sequence (P15823 whole entry): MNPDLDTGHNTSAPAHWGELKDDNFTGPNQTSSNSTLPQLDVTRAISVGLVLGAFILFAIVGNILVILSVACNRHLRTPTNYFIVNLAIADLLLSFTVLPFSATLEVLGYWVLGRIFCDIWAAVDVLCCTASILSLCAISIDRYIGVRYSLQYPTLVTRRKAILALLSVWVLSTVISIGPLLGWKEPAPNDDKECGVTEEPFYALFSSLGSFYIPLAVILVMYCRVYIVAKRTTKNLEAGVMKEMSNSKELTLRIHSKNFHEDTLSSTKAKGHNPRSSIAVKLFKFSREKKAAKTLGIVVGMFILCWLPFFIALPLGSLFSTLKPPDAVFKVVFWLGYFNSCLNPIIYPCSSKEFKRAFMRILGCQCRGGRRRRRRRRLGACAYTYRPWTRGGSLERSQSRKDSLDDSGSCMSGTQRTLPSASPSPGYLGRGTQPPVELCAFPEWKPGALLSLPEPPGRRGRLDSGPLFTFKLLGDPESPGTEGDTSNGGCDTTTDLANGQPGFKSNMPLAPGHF
T3 sequence (P23944 whole entry): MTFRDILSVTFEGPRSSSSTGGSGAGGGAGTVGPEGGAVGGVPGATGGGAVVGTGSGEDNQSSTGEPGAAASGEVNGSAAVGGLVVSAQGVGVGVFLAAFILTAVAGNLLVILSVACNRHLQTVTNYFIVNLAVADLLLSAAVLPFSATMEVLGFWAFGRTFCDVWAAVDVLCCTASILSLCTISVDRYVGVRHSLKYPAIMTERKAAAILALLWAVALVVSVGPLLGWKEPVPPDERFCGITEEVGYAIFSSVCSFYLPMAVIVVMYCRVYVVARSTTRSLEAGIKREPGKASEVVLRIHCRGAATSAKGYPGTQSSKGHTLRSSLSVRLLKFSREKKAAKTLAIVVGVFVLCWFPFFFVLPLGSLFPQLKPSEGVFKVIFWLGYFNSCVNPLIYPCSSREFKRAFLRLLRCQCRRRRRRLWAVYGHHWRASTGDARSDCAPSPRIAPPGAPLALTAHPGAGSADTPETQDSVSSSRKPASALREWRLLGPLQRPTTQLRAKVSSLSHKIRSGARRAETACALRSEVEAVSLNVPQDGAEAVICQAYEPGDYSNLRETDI
T3 sequence (P43140 whole entry): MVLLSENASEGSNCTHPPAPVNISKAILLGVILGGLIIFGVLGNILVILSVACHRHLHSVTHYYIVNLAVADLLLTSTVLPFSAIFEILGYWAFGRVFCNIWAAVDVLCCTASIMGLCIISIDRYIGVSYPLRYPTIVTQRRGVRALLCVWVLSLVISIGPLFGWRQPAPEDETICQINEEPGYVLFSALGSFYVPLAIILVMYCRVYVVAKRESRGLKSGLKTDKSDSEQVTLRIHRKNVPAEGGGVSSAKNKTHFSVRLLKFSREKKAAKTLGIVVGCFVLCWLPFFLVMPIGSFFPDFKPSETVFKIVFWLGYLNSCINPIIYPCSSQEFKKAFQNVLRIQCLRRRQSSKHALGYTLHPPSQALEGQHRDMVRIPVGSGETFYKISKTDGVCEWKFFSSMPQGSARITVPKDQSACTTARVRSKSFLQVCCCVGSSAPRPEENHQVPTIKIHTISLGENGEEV
The experiment in a line: Binding affinity to alpha-1 adrenergic receptor determined by measurement of [3H]prazosin displacement from rat cortical membrane. The essentials: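 Male Sprague-Dawley rat (150-200 g) cerebral cortex membranes, washed in 50 mM Tris-HCl/0.5 mM EDTA pH 7.4. 250 µg membrane protein incubated with 0.5 nM [3H]prazosin for 30 min at 25 °C in a 0.5 mL volume. Nonspecific binding defined by 10 µM phentolamine. IC50 estimated graphically; Ki calculated by Cheng-Prusoff.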

For another assay, the species on record is Cavia porcellus. Nature of the assay: In vitro reversal of inhibitory effect of UK - 14304 on the contractile response of guinea pig ileum to field stimulation. The class given is functional, organism-based. The conditions noted are these: read-out: pA2 (converted). The essentials:
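Ileum from female Dunkin-Hartley guinea pigs (250-300 g) held in Tyrode solution at 37 °C, gassed with O2, under 1 g tension. Field stimulation at 0.1 Hz (1-ms pulses, supramaximal voltage), with isometric contractions recorded. Cumulative UK-14304 curves were run, the second taken as control. Antagonist was then applied for 40 min before repeat agonist curves.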

On to `COc1ccc2c(c1)CCN1C[C@H]3CCCN(S(=O)(=O)CC(C)C)[C@H]3C[C@@H]21`, for which the figures for the “Log Ki” value in assay [1] and in assay [4] were -8.77 and -5.41, respectively. For the same compound, the ID50 in assay [2] is 0.022 mg/kg; in assay [3], 0.41 mg/kg.

Take `c1ccc2c(c1)OCC(C1=NCCN1)O2` (centres undefined) [IDAZOXAN]: the ID50 is 0.017 mg/kg in assay [2] and 1.2 mg/kg in assay [3]. Also, the Kb in the assay filed under Cavia porcellus was 3.98 nM.

Take `O=S(=O)(CCO)N1CCC[C@@H]2CN3CCc4ccccc4[C@@H]3C[C@@H]21`: the “Log Ki” value in assay [1] is -8.16; in assay [4], -4.89. For the same compound, the ID50 in assay [2] worked out at 0.046 mg/kg; in assay [3], 1.34 mg/kg.

In the case of `COc1ccc2c(c1)CCN1C[C@H]3CCCN(S(C)(=O)=O)[C@@H]3C[C@@H]21`, the results for the ID50 in assay [2] and in assay [3] were 0.0065 mg/kg and 0.095 mg/kg, respectively. Further, in the assay filed under Cavia porcellus, the Kb is 0.2 nM.

Consider `COc1cc2c(cc1OC)[C@@H]1C[C@H]3[C@H](CCCN3S(C)(=O)=O)CN1CC2`, for which the “Log Ki” value is listed as -8.01 in assay [1] and -4.46 in assay [4]. Also, the figures for the ID50 in assay [2] and in assay [3] were 0.38 mg/kg and 1.6 mg/kg, respectively.

In the case of `O=S(=O)(c1ccccc1)N1CCC[C@@H]2CN3CCc4ccccc4[C@@H]3C[C@@H]21`, the entries for the “Log Ki” value in assay [1] and in assay [4] were -8.81 and -5.31, respectively. Besides, the ID50 is 0.053 mg/kg in assay [2] and over 10 mg/kg in assay [3].

`CS(=O)(=O)N1CCC[C@@H]2CN3CCc4cc5c(cc4[C@@H]3C[C@@H]21)OCCO5`: the “Log Ki” value is -8.8 in assay [1] and -5.02 in assay [4]. Moreover, the ID50 in assay [2] came to 0.13 mg/kg; in assay [3] it was 1.4 mg/kg.

As to `COC(=O)[C@@H]1[C@H]2C[C@H]3c4[nH]c5ccccc5c4CCN3C[C@@H]2CC[C@@H]1O`, the ID50 in assay [2] turned out to be 0.185 mg/kg; in assay [3] it was 2.8 mg/kg.

For `COCCS(=O)(=O)N1CCC[C@@H]2CN3CCc4ccccc4[C@@H]3C[C@@H]21`, the “Log Ki” value in assay [1] is -8.63; in assay [4] it was -5.13. The figures for the ID50 in assay [2] and in assay [3] were 0.062 mg/kg and 0.24 mg/kg, respectively.

As to `COc1ccc2c(c1)CCN1C[C@H]3CCCN(S(=O)(=O)N(C)C)[C@H]3C[C@@H]21`, the figures for the “Log Ki” value in assay [1] and in assay [4] were -8.66 and -5.25, respectively.

Consider `CS(=O)(=O)N1CCC[C@H]2CN3CCc4ccccc4[C@@H]3C[C@H]21`, for which the figures for the “Log Ki” value in assay [1] and in assay [4] were -5.96 and -5.58, respectively.

With `CS(=O)(=O)N1CCC[C@@H]2CN3CCc4c([nH]c5ccccc45)[C@@H]3C[C@@H]21`, the “Log Ki” value is -7.78 in assay [1] and -4.8 in assay [4].

On to `COc1ccc(OC)c2c1CCN1C[C@H]3CCCN(S(C)(=O)=O)[C@H]3C[C@@H]21`, for which the figures for the “Log Ki” value in assay [1] and in assay [4] were -7.37 and -5.63, respectively.

Turning to `CS(=O)(=O)N1CCC[C@@H]2CN3CCc4ccccc4[C@@H]3C[C@@H]21`, the “Log Ki” value is -8.77 in assay [1] and -5.26 in assay [4]. In addition, the ID50 in assay [2] came out at 0.0125 mg/kg; in assay [3], 1.2 mg/kg.

As for `COc1cc2c(cc1Br)[C@@H]1C[C@@H]3[C@H](CCCN3S(C)(=O)=O)CN1CC2`, the results for the “Log Ki” value in assay [1] and in assay [4] were -8.3 and -5.25, respectively.

With `COc1ccc2c(c1)CCN1C[C@@H]3CCCN(S(C)(=O)=O)[C@H]3C[C@@H]21`, the entries for the “Log Ki” value in assay [1] and in assay [4] were -7.84 and -5.2, respectively.

For `COc1ccc2c(c1OC)CCN1C[C@H]3CCCN(S(C)(=O)=O)[C@H]3C[C@@H]21`, the “Log Ki” value in assay [1] is -7.94; in assay [4], -4.42.

Consider `CC(C)CS(=O)(=O)N1CCC[C@@H]2CN3CCc4cc5c(cc4[C@@H]3C[C@@H]21)OCO5`, for which the “Log Ki” value in assay [1] is recorded as -8.17; in assay [4], -5.04. Further, the values for the ID50 in assay [2] and in assay [3] were 0.062 mg/kg and 0.44 mg/kg, respectively.

As to `CS(=O)(=O)N1CCC[C@H]2CN3CCc4cc5c(cc4[C@@H]3C[C@H]21)OCO5`, the “Log Ki” value is -7.24 in assay [1] and -5.95 in assay [4].

As for `COCCS(=O)(=O)N1CCC[C@@H]2CN3CCc4cc(OC)ccc4[C@@H]3C[C@@H]21`, the “Log Ki” value in assay [1] is on record as -9.22; in assay [4] it was -5.03. In addition, the ID50 was determined as 0.09 mg/kg in assay [2] and 0.3 mg/kg in assay [3].

With `COc1cc2c(cc1OC)[C@@H]1C[C@H]3[C@H](CCCN3S(C)(=O)=O)CN1C(C)C2` (some centres undefined), the “Log Ki” value in assay [1] is listed as -7.08; in assay [4] it was -4.93.

For the compound `CS(=O)(=O)N1CC[C@@H]2CN3CCc4ccccc4[C@@H]3C[C@@H]2C1`, the entries for the “Log Ki” value in assay [1] and in assay [4] were -7.54 and -5.8, respectively.
